In ChEMBL document CHEMBL1134863, “Antifungal activity of bifunctional sphingolipids. Intramolecular synergism within long-chain alpha,omega-bis-aminoalcohols” (2002) one finds Activity, NA and MIC data, which are given here for 14 compounds.

As a reminder, the MIC is the least concentration at which growth counts as inhibited.

“And” between values parts separate entries of the source, which are not always exact repeats. Equal values may be shown once. The source made the active and inactive calls. The calls are words filed in the database; no cut-off is given here.

Assay [1] relates to Nakaseomyces glabratus. The assay can be described thus: Fungistatic activity of bifunctional sphingolipids against Candida glabrata at a concentration of 0.3 ug/mL before dilution replating; growth in media. The class given is functional, organism-based.
Assay [2] relates to Nakaseomyces glabratus. Kind of assay: Fungistatic activity of bifunctional sphingolipids against Candida glabrata at a concentration of 3 ug/mL before dilution replating; growth in media. It is filed as functional, organism-based.
Assay [3] concerns Nakaseomyces glabratus. Kind of assay: Fungistatic activity of bifunctional sphingolipids against Candida glabrata at a concentration of 30 ug/mL before dilution replating; no growth in media. The class given is functional, organism-based.
The test system of assay [4] is Nakaseomyces glabratus. Kind of assay: Minimum inhibitory concentration against Candida glabrata. It is filed as functional. Put shortly:
(§1)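 Microbroth dilution assay, modified from a published method, against C. glabrata (fluconazole-resistant strain). MIC values come from duplicate experiments.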

Assay [5] deals with Nakaseomyces glabratus. The assay can be described thus: Fungistatic activity of bifunctional sphingolipids against Candida glabrata at a concentration of 6 ug/mL before dilution replating; growth in media. It is filed as functional, organism-based.
Assay [6] concerns Nakaseomyces glabratus. Kind of assay: Fungistatic activity of bifunctional sphingolipids against Candida glabrata at a concentration of 5 ug/mL before dilution replating; growth in media. The class given is functional, organism-based.
The subject of assay [7] is Nakaseomyces glabratus. The assay can be described thus: Fungistatic activity of bifunctional sphingolipids against Candida glabrata at a concentration of 10 ug/mL before dilution replating; growth in media. The class given is functional, organism-based.
In assay [8] the test system is Nakaseomyces glabratus. Kind of assay: Fungistatic activity of bifunctional sphingolipids against Candida glabrata at a concentration of 12 ug/mL before dilution replating; growth in media. The class given is functional, organism-based.
The subject of assay [9] is Nakaseomyces glabratus. Kind of assay: Fungistatic activity of bifunctional sphingolipids against Candida glabrata at a concentration of 1 ug/mL before dilution replating; growth in media. It is filed as functional, organism-based.
Assay [10] concerns Nakaseomyces glabratus. Kind of assay: Fungicidal versus fungistatic activity of bifunctional sphingolipids against Candida glabrata at a concentration of 1 ug/mL before dilution replating; no fungistatic growth on plate. It is filed as functional, organism-based.
Assay [11] deals with Nakaseomyces glabratus. Kind of assay: Fungicidal versus fungistatic activity of bifunctional sphingolipids against Candida glabrata at a concentration of 0.3 ug/mL before dilution replating; growth in media. It is filed as functional, organism-based.
In assay [12] the test system is Nakaseomyces glabratus. Kind of assay: Fungicidal versus fungistatic activity of bifunctional sphingolipids against Candida glabrata at a concentration of 12 ug/mL before dilution replating; no growth in media. The class given is functional, organism-based.
Assay [13] has as its system Nakaseomyces glabratus. Kind of assay: Fungicidal versus fungistatic activity of bifunctional sphingolipids against Candida glabrata at a concentration of 6 ug/mL before dilution replating; no growth in media. It is filed as functional, organism-based.
In assay [14] the test system is Nakaseomyces glabratus. The assay can be described thus: Fungicidal versus fungistatic activity of bifunctional sphingolipids against Candida glabrata at a concentration of 5 ug/mL before dilution replating; no growth in media. It is filed as functional, organism-based.
Assay [15] concerns Nakaseomyces glabratus. Kind of assay: Fungicidal versus fungistatic activity of bifunctional sphingolipids against Candida glabrata at a concentration of 10 ug/mL before dilution replating; no growth in media. It is filed as functional, organism-based.
Assay [16] concerns Nakaseomyces glabratus. Kind of assay: Fungicidal versus fungistatic activity of bifunctional sphingolipids against Candida glabrata at a concentration of 3 ug/mL before dilution replating; no fungistatic growth on plate. The class given is functional, organism-based.
In assay [17] the test system is Nakaseomyces glabratus. Kind of assay: Antifungal minimum inhibitory concentration of compound against Candida glabrata; Inactive. The class given is functional, organism-based. Put shortly:
as §1

Assay [18] deals with Nakaseomyces glabratus. The assay can be described thus: Fungicidal versus fungistatic activity of bifunctional sphingolipids against Candida glabrata at a concentration of 6 ug/mL before dilution replating; no fungistatic growth on plate. The class given is functional, organism-based.
Assay [19] concerns Nakaseomyces glabratus. The assay can be described thus: Fungicidal versus fungistatic activity of bifunctional sphingolipids against Candida glabrata at a concentration of 10 ug/mL before dilution replating; no fungicidal growth on plate. The class given is functional, organism-based.
In assay [20] the test system is Nakaseomyces glabratus. Kind of assay: Fungicidal versus fungistatic activity of bifunctional sphingolipids against Candida glabrata at a concentration of 3 ug/mL before dilution replating; growth in media. It is filed as functional, organism-based.
For assay [21], the system named is Nakaseomyces glabratus. Kind of assay: Fungicidal versus fungistatic activity of bifunctional sphingolipids against Candida glabrata at a concentration of 5 ug/mL before dilution replating; growth in media. The class given is functional, organism-based.
Assay [22] has as its system Nakaseomyces glabratus. Kind of assay: Fungicidal versus fungistatic activity of bifunctional sphingolipids against Candida glabrata at a concentration of 1 ug/mL before dilution replating; growth in media. The class given is functional, organism-based.
Assay [23] has as its system Nakaseomyces glabratus. The assay can be described thus: Fungicidal versus fungistatic activity of bifunctional sphingolipids against Candida glabrata at a concentration of 5 ug/mL before dilution replating; no fungistatic growth on plate. It is filed as functional, organism-based.
Assay [24] relates to Nakaseomyces glabratus. The assay can be described thus: Fungicidal versus fungistatic activity of bifunctional sphingolipids against Candida glabrata at a concentration of 12 ug/mL before dilution replating no fungistatic growth on plate. The class given is functional, organism-based.
Assay [25] concerns Nakaseomyces glabratus. The assay can be described thus: Fungicidal versus fungistatic activity of bifunctional sphingolipids against Candida glabrata at a concentration of 10 ug/mL before dilution replating; no fungistatic growth on plate. It is filed as functional, organism-based.
Assay [26] deals with Nakaseomyces glabratus. Kind of assay: Fungicidal versus fungistatic activity of bifunctional sphingolipids against Candida glabrata at a concentration of 6 ug/mL before dilution replating; growth in media. It is filed as functional, organism-based.
Assay [27] relates to Nakaseomyces glabratus. Kind of assay: Fungicidal versus fungistatic activity of bifunctional sphingolipids against Candida glabrata at a concentration of 1 ug/mL before dilution replating; no (fungicidal, no growth on plate) growth in media. It is filed as functional, organism-based.
The test system of assay [28] is Nakaseomyces glabratus. Kind of assay: Fungicidal versus fungistatic activity of bifunctional sphingolipids against Candida glabrata at a concentration of 3 ug/mL before dilution replating; no growth in media. It is filed as functional, organism-based.
In assay [29] the test system is Nakaseomyces glabratus. Kind of assay: Fungicidal versus fungistatic activity of bifunctional sphingolipids against Candida glabrata at a concentration of 0.3 ug/mL before dilution replating; (fungicidal, no growth on plate) no growth in media. It is filed as functional, organism-based.
[30] abbreviates: Nakaseomyces glabratus, read-out: MIC.

In the case of `CCCCCCCCCCCCC/C=C/[C@@H](O)[C@@H](N)CO` [SPHINGOSINE], the outcome with Nakaseomyces glabratus [1], in the assay on Nakaseomyces glabratus [2], in the assay with Nakaseomyces glabratus [5], with Nakaseomyces glabratus [6], with Nakaseomyces glabratus [7] and in the assay on Nakaseomyces glabratus [8] was inactive. Moreover, the result with Nakaseomyces glabratus [9] was inactive. Further, in the assay with Nakaseomyces glabratus [3], the NA result is “Partially active”. In addition, the MIC in the assay with Nakaseomyces glabratus [4] (setting [30]) was 30 µg/mL and 100 µM.
Take `OC(Cn1cncn1)(Cn1cncn1)c1ccc(F)cc1F` [FLUCONAZOLE]: the Activity entry in the assay on Nakaseomyces glabratus [10], in the assay on Nakaseomyces glabratus [11], with Nakaseomyces glabratus [12], with Nakaseomyces glabratus [13], in the assay on Nakaseomyces glabratus [14] and in the assay on Nakaseomyces glabratus [15] was “growth in media” in each case. Besides, the Activity entry with Nakaseomyces glabratus [16] is recorded as “growth in media”. The MIC result against Nakaseomyces glabratus [4] is “>=100 ug ml-1”; with Nakaseomyces glabratus [4] (setting [30]), above 64 µg/mL.
As for `CCC[C@@H](O)[C@H](C)N`, the MIC in the assay on Nakaseomyces glabratus [4] (setting [30]) was above 100 µg/mL. For the same compound, the MIC result in the assay with Nakaseomyces glabratus [17] was “inactive”.
The corresponding values for `C[C@H](NC(=O)c1ccccc1)[C@@H](CCCCCCCCCCCCCCCCCCCC[C@@H](OC(=O)c1ccccc1)[C@H](C)NC(=O)c1ccccc1)OC(=O)c1ccccc1` are above 100 µg/mL and “inactive”.
The corresponding values for `CCC[C@@H](OC(=O)c1ccccc1)[C@H](COC(=O)c1ccccc1)NC(=O)c1ccccc1` are above 100 µg/mL and “inactive”.
For the compound `NCCCCCCCCCCCCN`, the MIC in the assay with Nakaseomyces glabratus [4] (setting [30]) is above 100 µg/mL.
Turning to `C[C@@H](N)[C@H](O)CCCCCCCCCCCCCCC(=O)CCCCCCC[C@@H](OC[C@H]1O[C@@H](O)[C@H](O)[C@@H](O)[C@@H]1O)[C@@H](N)CO`, the Activity entry in the assay on Nakaseomyces glabratus [18], in the assay with Nakaseomyces glabratus [11], in the assay with Nakaseomyces glabratus [19], in the assay with Nakaseomyces glabratus [20], in the assay on Nakaseomyces glabratus [21] and in the assay on Nakaseomyces glabratus [22] was “growth in media” each time. Also, in the assay with Nakaseomyces glabratus [4] (setting [30]), the MIC is 10 µg/mL and 15 µM.
For the compound Hexadecyl-trimethyl-ammonium bromide, in the assay on Nakaseomyces glabratus [4], the MIC was 5 µg/mL and 14 µM.
As to `C[N+](C)(C)CCCCCCCCCCCC[N+](C)(C)C.[Cl-].[Cl-]`, the minimal inhibitory concentration (MIC) with Nakaseomyces glabratus [4] (setting [30]) was above 100 µg/mL. Moreover, the MIC result in the assay with Nakaseomyces glabratus [17] was “inactive”.
Turning to `C[C@@H](N)[C@H](O)CCCCCCCCCCCCCCC(=O)CCCCCCC[C@@H](O)[C@@H](N)CO`, the Activity entry in the assay on Nakaseomyces glabratus [18], in the assay with Nakaseomyces glabratus [11], with Nakaseomyces glabratus [12], with Nakaseomyces glabratus [19], in the assay with Nakaseomyces glabratus [20] and with Nakaseomyces glabratus [22] was “growth in media” in each case. The Activity entry with Nakaseomyces glabratus [23] was “growth in media”. Also, the MIC in the assay with Nakaseomyces glabratus [4] (setting [30]) was 3 µg/mL and 6.2 µM.
For the compound `CCC[C@@H](O)[C@@H](N)CO`, in the assay with Nakaseomyces glabratus [4] (setting [30]), the MIC is above 100 µg/mL. The MIC entry in the assay on Nakaseomyces glabratus [17] is “inactive”.
As for `C[C@H](N)[C@H](O)CCCCCCCCCCCCCCCCCCCC[C@@H](O)[C@H](C)N`, the Activity entry with Nakaseomyces glabratus [11], with Nakaseomyces glabratus [24], in the assay with Nakaseomyces glabratus [25], in the assay on Nakaseomyces glabratus [20], in the assay on Nakaseomyces glabratus [21] and in the assay on Nakaseomyces glabratus [22] was “growth in media” each time. In addition, the Activity result in the assay on Nakaseomyces glabratus [26] was “growth in media”. Besides, in the assay on Nakaseomyces glabratus [4] (setting [30]), the MIC is 10 µg/mL and 24 µM.
As for `NCCCCCCN`, the MIC with Nakaseomyces glabratus [4] (setting [30]) is above 100 µg/mL. Besides, the MIC entry in the assay with Nakaseomyces glabratus [17] was “inactive”.
`C[C@@H]1[C@H](O)[C@@H](C)/C=C/C=C/C=C/C=C/C=C/C=C/C=C/[C@H](O[C@@H]2O[C@H](C)[C@@H](O)[C@H](N)[C@@H]2O)C[C@@H]2O[C@](O)(C[C@@H](O)C[C@@H](O)[C@H](O)CC[C@@H](O)C[C@@H](O)CC(=O)O[C@H]1C)C[C@H](O)[C@H]2C(=O)O`: the Activity result in the assay with Nakaseomyces glabratus [27], in the assay on Nakaseomyces glabratus [12], with Nakaseomyces glabratus [13], in the assay on Nakaseomyces glabratus [28], in the assay on Nakaseomyces glabratus [14] and in the assay with Nakaseomyces glabratus [29] was “no growth in media” in each case. Further, in the assay with Nakaseomyces glabratus [15], the Activity entry was “no growth in media”.
